According to PMC8799877 (Acta Pharmaceutica Sinica. B, 2021):

Assays:
[1] = target: BRD4(2) (Homo sapiens, UniProt O60885); test: HTRF bromodomain binding assay, BRD4
[2] = target: BRD4(1) (Homo sapiens, UniProt O60885); test: HTRF bromodomain binding assay, BRD4
[3] = MTT cytotoxicity / cell viability in NRCMs; type: cell-based; conditions: Sprague-Dawley, rat, primary neonatal rat cardiac myocytes (NRCMs)
[4] = In vivo pharmacokinetic study; parameters: species or system male Sprague-Dawley rats; conditions: for CL_F_pred / Vz_F_pred: rats
Outline: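 Male SD rats (n = 3) dosed iv at 2 mg/kg or orally at 10 mg/kg. Plasma separated by centrifugation at 4 °C, 6000 rpm, 8 min, and analysed by LC–MS. Parameters reported as mean ± SD.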

[5] = MTT cytotoxicity / cell viability in NRCFs; type: cell-based; conditions: Sprague-Dawley, rat, primary neonatal rat cardiac fibroblasts (NRCFs)
[6] = target: BRD4 (Rattus norvegicus, UniProt A0A8I6A216); test: Cellular thermal shift assay; type: cell-based; conditions: NRCFs, 10 μmol/L, 4 h, heated from 43 to 61 °C
[7] = system: TGF-β1/Smad2/3 signaling pathway; test: Ang II-induced TGF-β1/Smad2/3 signaling in NRCFs; type: cell-based, rat; conditions: pretreatment, Western blot
Outline: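 Fibroblasts from hearts of 1–3-day-old neonatal SD rats: trypsin (0.8 mg/mL, 4 °C overnight), then collagenase II (0.8 mg/mL), 2 h differential plating. Treated cells lysed in RIPA, protein by BCA, 10% SDS-PAGE, nitrocellulose, 5% nonfat milk block 2 h, primary antibodies 4 °C overnight, secondary 1:10,000 2 h, chemiluminescence, densitometry.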

[8] = system: NRCFs; test: Ang II-induced cardiac fibroblast activation; type: cell-based, rat; conditions: immunofluorescent staining
Outline: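 Treated neonatal rat cardiac fibroblasts fixed in 4% paraformaldehyde overnight, permeabilised with 0.1% Triton X-100 10 min, blocked in 5% BSA 20 min. Anti-α-SMA (1:300) at 4 °C overnight, then Alexa Fluor 488 goat anti-rabbit IgG (1:200) 2 h in the dark, DAPI 15 min. Imaged by laser confocal microscopy; n = 3.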

[9] = system: NRCFs; test: Wound scratch migration assay; type: cell-based, rat; conditions: C-34 1 μmol/L or JQ1 0.2 μmol/L, Ang II 12 or 24 h
[10] = system: MV4-11 and RS411 acute leukemia xenograft models; conditions: 5 mg/kg; cited from earlier work
[11] = male, Sprague-Dawley, rat, plasma, iv, 2 mg/kg
[12] = male, Sprague-Dawley, rat, plasma, po, 10 mg/kg

Compound | IC50 [1] | other results
OCCNc1nc(-c2ccc(Cl)cc2)c2ccccc2n1 [Compound 6] | 8.314 ± 0.016 µM | –
CC(C)(CO)Nc1nc(-c2ccc(Cl)cc2)c2ccccc2n1 [Compound 7] | 12.4 ± 1.09 µM | –
NC(=O)CNc1nc(-c2ccc(Cl)cc2)c2ccccc2n1 [Compound 8] | 4.55 ± 0.658 µM | fold more potent than compound 5 (BRD4(2) IC50) ([1]; vs compound 5): about 4 fold
Clc1ccc(-c2nc(NCCc3c[nH]c4ccccc34)nc3ccccc23)cc1 [Compound 9] | 14.8 ± 1.17 µM | –
Clc1ccc(-c2nc(NCc3ccco3)nc3ccccc23)cc1 [Compound 10] | 13.3 ± 1.12 µM | –
COC(=O)c1ccc(CNc2nc(-c3ccc(Cl)cc3)c3ccccc3n2)cc1 [Compound 11] | 9.04 ± 0.956 µM | –
COC(=O)c1ccc(Nc2nc(-c3ccc(Cl)cc3)c3ccccc3n2)cc1 [Compound 12] | 7.05 ± 0.848 µM | –
O=C(O)c1ccc(Nc2nc(-c3ccc(Cl)cc3)c3ccccc3n2)cc1 [Compound 13] | 3.05 ± 0.484 µM | –
Oc1ccc(Nc2nc(-c3ccc(Cl)cc3)c3ccccc3n2)cc1 [Compound 14] | 4.31 ± 0.18 µM | –
Clc1ccc(-c2nc(Nc3ccccc3)nc3ccccc23)cc1 [Compound 15] | 10.6 ± 0.367 µM | –
Cc1ccc(Nc2nc(-c3ccc(Cl)cc3)c3ccccc3n2)cc1 [Compound 16] | 8.62 ± 0.164 µM | –
CC(C)c1ccc(Nc2nc(-c3ccc(Cl)cc3)c3ccccc3n2)cc1 [Compound 17] | 12.9 ± 0.947 µM | –
Clc1ccc(-c2nc(Nc3ccc(Br)cc3)nc3ccccc23)cc1 [Compound 18] | 7.02 ± 0.517 µM | –
NS(=O)(=O)c1ccc(Nc2nc(-c3ccc(Cl)cc3)c3ccccc3n2)cc1 [Compound 19] | 1.53 ± 0.185 µM | fold more active in comparison to compound 15 (BRD4(2) IC50) ([1]; vs compound 15): about 7 fold; IC50 [2]: 3.37 ± 0.528 µM
O=S(=O)(c1ccc(Nc2nc(-c3ccc(Cl)cc3)c3ccccc3n2)cc1)N1CCOCC1 [Compound 20] | 3.88 ± 0.589 µM | –
NS(=O)(=O)c1cccc(Nc2nc(-c3ccc(Cl)cc3)c3ccccc3n2)c1 [Compound 21] | > 20 µM | –
NS(=O)(=O)c1ccc(Nc2nc(-c3ccccc3Cl)c3ccccc3n2)cc1 [Compound 23] | 19.7 ± 1.3 µM | –
NS(=O)(=O)c1ccc(Nc2nc(-c3cccc(Cl)c3)c3ccccc3n2)cc1 [Compound 24] | 15.1 ± 1.18 µM | –
Cc1ccc2nc(Nc3ccc(S(N)(=O)=O)cc3)nc(-c3ccc(Cl)cc3)c2c1 [Compound 25] | 12.6 ± 0.307 µM | –
NS(=O)(=O)c1ccc(Nc2nc(-c3ccc(Br)cc3)c3ccccc3n2)cc1 [Compound 26] | 1.63 ± 0.212 µM | IC50 [2]: 1.6 ± 0.205 µM
NS(=O)(=O)c1ccccc1Nc1nc(-c2ccc(Br)cc2)c2ccccc2n1 [Compound 27] | 3.21 ± 0.206 µM | –
NS(=O)(=O)c1ccc(Nc2nc(-c3ccc(F)cc3)c3ccccc3n2)cc1 [Compound 28] | 0.242 ± 0.049 µM | IC50 at 24 h [3]: 19.1 ± 1.4 µM; AUC(0-inf) [4, 11]: 7130 ng·h/mL; AUC(0-t) [4, 11]: 7100 ng·h/mL; Cmax [4, 11]: 2820 ng/mL; MRT last [4, 11]: 3.46 h; half-life [4, 11]: 3.13 h; bioavailability ([4]; male, Sprague-Dawley, rat, plasma, oral, 10 mg/kg): 43.1%; AUC(0-inf) [4, 12]: 15400 ng·h/mL; AUC(0-t) [4, 12]: 15300 ng·h/mL; Cmax [4, 12]: 2170 ng/mL; MRT last [4, 12]: 4.27 h; Tmax [4, 12]: 2.67 h; half-life [4, 12]: 1.77 h; CL_F_pred ([4]; iv 2 mg/kg): 4.67 mL/min/kg; Vz_F_pred ([4]; iv 2 mg/kg): 1.27 L/kg; CL_F_pred ([4]; po 10 mg/kg): 12 mL/min/kg; Vz_F_pred ([4]; po 10 mg/kg): 1.77 L/kg; IC50 [2]: 0.286 ± 0.046 µM; IC50 at 24 h [5]: 48.2 ± 1.68 µM; BRD4 thermal stabilization (CETSA, Western blot) [6]: could efficiently stabilize BRD4 from 43 to 61 °C
NS(=O)(=O)c1ccccc1Nc1nc(-c2ccc(F)cc2)c2ccccc2n1 [Compound 29] | 0.589 ± 0.052 µM | IC50 [2]: 0.615 ± 0.127 µM
N#Cc1ccc(-c2nc(Nc3ccc(S(N)(=O)=O)cc3)nc3ccccc23)cc1 [Compound 30] | 0.688 ± 0.016 µM | IC50 [2]: 0.588 ± 0.024 µM

Compound | IC50 [1] | other results
NS(=O)(=O)c1ccc(Nc2nc(-c3ccc(C(F)(F)F)cc3)c3ccccc3n2)cc1 [Compound 31] | 0.424 ± 0.038 µM | IC50 [2]: 0.687 ± 0.054 µM
NS(=O)(=O)c1ccc(Nc2nc(-c3ccccc3)c3ccccc3n2)cc1 [Compound 32, 4-((4-Phenylquinazolin-2-yl)amino)benzenesulfonamide] | 10.3 ± 1.01 µM | –
Cc1ccc(-c2nc(Nc3ccc(S(N)(=O)=O)cc3)nc3ccccc23)cc1 [Compound 33, 4-((4-(p-Tolyl)quinazolin-2-yl)amino)benzenesulfonamide] | 3.23 ± 0.089 µM | –
Cc1ccc(-c2nc(Nc3ccc(S(N)(=O)=O)cc3)nc3ccc(C)cc23)cc1 [Compound 34, 4-((6-Methyl-4-(p-tolyl)quinazolin-2-yl)amino)benzenesulfonamide] | 13.6 ± 1.13 µM | –
COc1ccc(-c2nc(Nc3ccc(S(N)(=O)=O)cc3)nc3ccccc23)cc1 [Compound 35, 4-((4-(4-Methoxyphenyl)quinazolin-2-yl)amino)benzenesulfonamide] | 8.12 ± 0.084 µM | –
COc1ccc(-c2nc(Nc3ccccc3S(N)(=O)=O)nc3ccccc23)cc1 [Compound 36] | 9.91 ± 0.996 µM | –
CNC(=O)c1ccc(-c2nc(Nc3ccc(S(N)(=O)=O)cc3)nc3ccccc23)cc1 [Compound 37] | 3.65 ± 0.562 µM | –
COC(=O)c1ccc(-c2nc(Nc3ccc(S(N)(=O)=O)cc3)nc3ccccc23)cc1 [Compound 38] | 5.17 ± 0.614 µM | –
COC(=O)c1ccc(-c2nc(Nc3ccccc3S(N)(=O)=O)nc3ccccc23)cc1 [Compound 39] | 3.33 ± 0.522 µM | –
COC(=O)c1cccc(-c2nc(Nc3ccc(S(N)(=O)=O)cc3)nc3ccccc23)c1 [Compound 40] | 7.62 ± 0.882 µM | –
NS(=O)(=O)c1ccc(Nc2nc(-c3cccc4ccccc34)c3ccccc3n2)cc1 [Compound 41, 4-((4-(Naphthalen-1-yl)quinazolin-2-yl)amino)benzenesulfonamide] | 4.76 ± 0.678 µM | –
NS(=O)(=O)c1ccc(Nc2nc(-c3ccc(OCc4ccccc4)cc3)c3ccccc3n2)cc1 [Compound 42, 4-((4-(4-(Benzyloxy)phenyl)quinazolin-2-yl)amino)benzenesulfonamide] | > 20 µM | –
O=C(O)c1ccc(Nc2nc(-c3ccc(F)cc3)c3ccccc3n2)cc1 [Compound 43, 4-((4-(4-Fluorophenyl)quinazolin-2-yl)amino)benzoic acid] | 0.925 ± 0.081 µM | IC50 [2]: 4.47 ± 0.361 µM
O=C(O)c1ccc(CNc2nc(-c3ccc(F)cc3)c3ccccc3n2)cc1 [Compound 44, 4-(((4-(4-Fluorophenyl)quinazolin-2-yl)amino)methyl)benzoic acid] | 2.07 ± 0.625 µM | IC50 [2]: 5.13 ± 0.626 µM
CC(C)c1ccc(Nc2nc(-c3ccc(F)cc3)c3ccccc3n2)cc1 [Compound 45] | 5.27 ± 0.367 µM | –
NS(=O)(=O)c1ccc(CNc2nc(-c3ccc(F)cc3)c3ccccc3n2)cc1 [Compound 46] | 6.12 ± 0.258 µM | –
NS(=O)(=O)c1ccc(CCNc2nc(-c3ccc(F)cc3)c3ccccc3n2)cc1 [Compound 47] | 18.63 ± 0.047 µM | –
O=S(=O)(c1ccccc1Nc1nc(-c2ccc(F)cc2)c2ccccc2n1)N1CCOCC1 [Compound 48] | 6.69 ± 0.825 µM | –
O=S(=O)(c1ccc(Nc2nc(-c3ccc(F)cc3)c3ccccc3n2)cc1)N1CCOCC1 [Compound 49] | 1.33 ± 0.628 µM | IC50 [2]: 5.95 ± 0.248 µM
O=C(c1ccc(Nc2nc(-c3ccc(F)cc3)c3ccccc3n2)cc1)N1CCOCC1 [Compound 50] | 3.07 ± 0.584 µM | –
NS(=O)(=O)c1ccc(Nc2nc(Nc3ccc(Br)cc3)c3ccccc3n2)cc1 [Compound 52] | 9.85 ± 0.993 µM | fold decrease on potency vs compound 26 (BRD4(2) IC50) ([1]; vs compound 26): ~6 fold
Cc1sc2c(c1C)C(c1ccc(Cl)cc1)=N[C@@H](CC(=O)OC(C)(C)C)c1nnc(C)n1-2 [JQ1] | – | Ang II-induced upregulation of TGF-β1, p-Smad2 and p-Smad3 [7]: comparable to those by JQ1 treatment; α-SMA fluorescence intensity after Ang II stimulation [8]: this effect was reversed; BRD4 thermal stabilization (CETSA, Western blot) [6]: in close accordance with that obtained for JQ1; Ang II-induced cell migration (wound scratch assay) [9]: effectively inhibited the enhanced cell migration induced by Ang II
Cc1nnc2n1-c1sc(C#Cc3cnn(CCCC#Cc4cccc5c4CN(C4CCC(=O)NC4=O)C5=O)c3)c(Cc3ccccc3)c1COC2 (stereo not drawn) [QCA570] | – | tumor regression [10]: complete and long-lasting tumor regression
